# Source: PubChem BioAssay
# CHT inh – inhibitors of human choline transporter CHT. B-score at 10 µM. actives 0.86% (n = 310,000). Q9GZV3. CHT-expressing cells, membrane potential dye, choline response; hits give low values;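 active = B-score over 3 SD under the library average, and starting fluorescence ratio not unusually high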;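 also: choline stimulus applied at its EC90 after an EC20 pre-addition; B-score computed on integrated fluorescence ratio after choline addition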
# HSF1 inh – HSF1 inhibition; NIH3T3-HGL HSE-luciferase, MG132-induced, luminescence 8 h; hits give low values; activity change, negative = inhibition, % at 7.5 µM (by protocol); actives 0.77% (n = 300,000); AID 2098;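 active = more than half of replicate wells show activity change below -50%, luminescence cut by over half; inconclusive = some wells, but at most half, below -50%; inactive = no replicate well below -50%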;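 also: luciferase reports HSF-1 transcriptional activity via heat shock element; 0% = median of DMSO wells and -100% = zero luminescence signal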
# Hep lipid drop – hepatic lipid droplet formation modulation; AML12 mouse hepatocytes, oleate lipid droplets, BODIPY imaging; actives 0.4% (n = 240,000); inhibition, % at 6.5 µM;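 active = lipid droplet intensity inhibited by at least 50%, with more than 500 cells counted; inconclusive = wells with under 300 cells, treated as cytotoxic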
#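 Assay system: AML12 mouse liver cells | Compound: 6.5 µM single-point dosing | Schedule: Overnight exposure | Technique: Fluorescence imaging, 20x objective, two fields per well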
# PHOSPHO1 inh – blocks human PHOSPHO1 phosphatase activity; Q8TCT1; actives 1.1% (n = 290,000); inhibition, % at 13.3 µM; recombinant PHOSPHO1, absorbance phosphatase assay; in the data active = inhibition above about 60%
# Target sequence (Q8TCT1 whole entry, looked up): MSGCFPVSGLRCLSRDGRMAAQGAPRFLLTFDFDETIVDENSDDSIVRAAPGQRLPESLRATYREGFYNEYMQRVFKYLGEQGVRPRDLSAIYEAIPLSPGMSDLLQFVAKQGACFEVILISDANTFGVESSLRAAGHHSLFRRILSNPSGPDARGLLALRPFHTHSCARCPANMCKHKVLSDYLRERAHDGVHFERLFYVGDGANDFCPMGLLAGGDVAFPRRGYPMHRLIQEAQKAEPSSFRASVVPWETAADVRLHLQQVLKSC
# HSF1 activator – increases HSF-1 driven luciferase reporter signal; NIH3T3-HGL HSF-1 luciferase reporter, MG132, 8 h; 100% = twice DMSO control signal; AID 504408; actives 1.7% (n = 300,000); activation, % at 9 µM;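 active = mean replicate activation of at least 50% with a set share of replicates each reaching 50%; inconclusive = only one of those two conditions met; inactive = mean below 50% and too few replicates reaching it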;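 also: 0% = median of the neutral control wells and 100% = twice that signal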
# CHT allo act – human CHT allosteric activation. Q9GZV3. CHT-expressing cells, membrane potential dye, choline EC20; hits give high values; LV-AA mutant CHT in HEK293 cells. B-score at 10 µM. actives 0.49% (n = 310,000). AID 488977;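 active = initial fluorescence not abnormally high and integrated response B-score, plate-corrected, over 3 SD above library mean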
# The depositor's hits bear a star; i = inactive; u = inconclusive; x = not tested or not shown; ! = not confirmed by another sample. Most compounds without a hit are left out; they make up all but 4.9% or so of the library.
SMILES,CHT inh,HSF1 inh,Hep lipid drop,PHOSPHO1 inh,HSF1 activator,CHT allo act
O=C(COc1ccc(S(=O)(=O)N2CCCCC2)cc1)N1CCCCCC1,i,-3.8,-1.4,-17.5,5.1,i
CCCCCn1c(CN2CCN(CCO)CC2)nc2c1c(=O)n(C)c(=O)n2C,i,1.0,3.5,2.9,7.9,i
COc1ccc(OC)c(N/C=C/C(=O)c2ccccc2)c1,i,-42.8,2.0,8.5,-53.9,i
Cc1cc(S(=O)(=O)N2CCCC(N(C)CCc3ccccn3)C2)c(C)s1 (stereo not given),i,-4.4,-9.6,75.4*,-18.1,i
O=S(=O)(c1ccc(Cl)c(Cl)c1)c1snnc1-c1ccccc1,x,296.0,-24.0,-5.9,431.2*,x
COCCN1CC(C(=O)NCc2ccccc2-n2ccnc2C)CCC1=O (stereo not given),i,-3.0,-10.5,13.7,-10.9,i
COc1cccc(Cn2c(=O)c3ccccc3n3nc(C)cc23)c1,i,14.1,43.7,-24.5,2.1,i
NC(=S)N/N=C/c1ccc(-c2cc(Cl)cc(Cl)c2)o1,i,-3.4,23.3,-12.2,-0.7,i
Fc1ccccc1N1CCN(c2cnc3ccccc3n2)CC1,i,35.9,3.5,-12.2,62.4*,i
CC(=O)NCC(=O)N1CCCC(C(=O)c2ccc(-c3ccccc3)c(F)c2)C1 (stereo not given),i,0.0,25.7,-15.9,29.2,i
COc1ccc(NC(=O)CSc2nc(N)c(C(=O)Nc3ccc(N(C)C)cc3)s2)cc1,i,21.0,0.3,66.2*,18.1,i
COc1cc(C(=O)OCCN2CCOCC2)cc(OC)c1OC,i,-0.8,x,-15.0,23.9,i
CCc1ccccc1N1CSC2=C(C#N)C(c3ccccc3F)CC(=O)N2C1 (stereo not given),i,9.6,x,61.0*,3.7,i
COCC(C)NC(=O)/C(=C/c1ccccc1)c1ccccc1 (stereo not given),i,21.2,3.2,43.1,60.1*,i
COc1ccc(CCc2nnc(CCC(=O)N(C)Cc3ccncc3C)o2)cc1,i,-0.6,-2.6,64.2*,6.4,i
O=C(N/N=C/c1ccc(O)cc1O)NC12CC3CC(CC(C3)C1)C2,i,-3.0,-5.2,28.0,-13.5,i
COc1ccc(-c2cc(C(=O)N3CCc4ccccc4C3)no2)cc1OC,i,0.7,x,1.5,1.7,i
CSc1ccccc1OCc1cc(C(=O)NC2CCOC(C)(C)C2)no1 (stereo not given),i,10.9,5.9,16.2,9.9,i
CC(NC(=O)c1ccc(C(C)(C)C)cc1)C(c1cccs1)N1CCOCC1 (stereo not given),i,26.0,17.4,37.7,69.1*,i
Cc1csc2nc(CSc3nc4ccccc4o3)c(Br)n12,i,92.6,1.5,-35.6,110.4*,i
Clc1ccc(CO/N=C/c2c(-c3ccccc3)nc3n2CCS3)c(Cl)c1,i,30.2,x,4.1,73.6*,i
Cc1cccc(C(=O)N2CCCC(CCC(=O)N3CCN(c4ccccn4)CC3)C2)c1 (stereo not given),i,-5.2,4.7,40.8,2.1,i
COc1ccccc1CNC(=O)COC(=O)Cc1ccsc1,x,-8.7,-2.9,4.4,0.1,x
O=S(=O)(Nc1cccc(-c2nnco2)c1)c1ccc(Cl)cc1,i,-0.6,-4.7,38.6,1.7,i
COC(=O)c1sc(NC(=O)C(C)C)c(C(=O)OC)c1C,i,-3.0,x,-3.5,-15.3,i
SMILES,CHT inh,HSF1 inh,Hep lipid drop,PHOSPHO1 inh,HSF1 activator,CHT allo act
CCn1c(C)nnc1SCC(=O)Nc1ccccc1Cl,i,-4.5,1.2,x,0.6,i
CCCC(C)C(=O)Nc1nc(C)c(-c2csc(Nc3cc(OC)ccc3OC)n2)s1 (stereo not given),i,-1.5,x,76.8*,15.3,i
OCC1CCCN(C(=S)Nc2ccc(Nc3ccccc3)cc2)C1 (stereo not given),i,33.6,-5.8,27.4,74.2*,i
Clc1ccc2ccc3cccnc3c2n1,i,-1.0,7.4,60.8*,-4.1,i
c1ccc(Cc2nnc3sc(-c4ccccn4)nn23)cc1,i,x,8.7,65.6*,x,i
CCn1c(COc2ccc(C)cc2)nnc1SCC(=O)Nc1ccc2c(c1)OCCO2,i,-70.6*,x,6.4,-75.9,i
COCCn1c(SCC(=O)N2CCCCC2)nc2ccccc2c1=O,i,6.5,x,-30.6,35.1,i
CCNc1ccccc(C(=O)/C=C/c2ccc3c(c2)OCO3)c1=O,i,34.7,-1.1,34.9,71.7*,i
CCOc1ccccc1C1C(C#N)=C(N)SC(N)=C1C#N,i,2.8,x,69.5*,10.7,i
CCc1cc(-c2n[nH]c(=S)n2N)n(C)n1,i,-4.5,x,-76.0,4.4,i
O=C(CN1CCCC1)Nc1c2c(cc3c1CCC3)CCC2,i,-64.1*,0.9,14.3,-70.9,i
CCOC(=O)c1c(-c2ccccc2)cn2c(C)cc(C)nc12,i,24.0,3.5,47.1,59.3*,i
Cc1cc(C(=O)NC2CCCN(Cc3ccccc3F)C2)no1 (stereo not given),i,-3.6,-0.8,15.9,6.2,i
COc1ccc(OC)c(-n2c(-c3cnccn3)n[nH]c2=S)c1,i,-6.3,0.1,84.3*,-7.8,i
O=C(NNC(=O)c1ccccc1C(=O)O)c1ccc(-c2ccccc2)cc1,-6.66*,-16.8,-7.0,-25.9,-39.4,i
Cc1ccc(/C(N)=N/OC(=O)c2ccc(C)cc2Cl)cc1,i,-63.5*,-9.7,6.3,-70.4,i
COc1ccc(C(=O)C2CCN(C(=O)Nc3ccc(C)cc3)CC2)cc1,i,6.6,32.1,42.6,9.9,i
O=C(COC(=O)c1ccc([N+](=O)[O-])s1)Nc1cccc(S(=O)(=O)NC2=NCCCCC2)c1,i,3.3,-15.7,7.8,4.7,i
O=C(N/N=C/c1ccc[nH]1)c1cccc(Br)c1,i,-2.8,-4.4,0.2,7.9,i
Cc1cc(=O)[nH]c(SCc2nc3ccccc3s2)n1,i,19.0,x,10.5,-2.5,i
CCN1CCN(C(=O)c2ccc3c(Cl)c4c(nc3c2)CCCC4)CC1,i,72.1,-13.2,17.4,114.3*,i
Cc1ccc2c(c1)N(C(=O)CCC(=O)NC1CCCCCC1)CCO2,i,-0.1,-0.4,9.9,-8.9,i
